Key:
Staphylococcus aureus [1] = assay: Antibacterial activity against methicillin-resistant Staphylococcus aureus NRS123-USA400 clinical isolates assessed as ratio of MIC after and before 1 serial passages by broth microdilution assay; type: functional
Procedure, shortened: (§1)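 MRSA USA400 was serially passaged over a 14-day period in the presence of each compound or control antibiotic. MIC was determined by broth microdilution after each passage. A four-fold rise in MIC was taken as a sign of resistance.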

Staphylococcus aureus [2] = assay: Antibacterial activity against methicillin-resistant Staphylococcus aureus NRS123-USA400 clinical isolates assessed as ratio of MIC after and before 13 serial passages by broth microdilution assay; type: functional; procedure, shortened: as §1

CO[C@H]1/C=C/O[C@@]2(C)Oc3c(C)c(O)c4c(O)c(c(/C=N/N5CCN(C)CC5)c(O)c4c3C2=O)NC(=O)/C(C)=C\C=C\[C@H](C)[C@H](O)[C@@H](C)[C@@H](O)[C@@H](C)[C@H](OC(C)=O)[C@@H]1C [RIFAMPIN]
Ratio (Staphylococcus aureus [1]): 7 | Ratio (Staphylococcus aureus [2]): >500000

Reference: ChEMBL document CHEMBL4334464, “From Phenylthiazoles to Phenylpyrazoles: Broadening the Antibacterial Spectrum toward Carbapenem-Resistant Bacteria” (J Med Chem, 2019)
